Experimental data reported in ChEMBL document CHEMBL1127800, “Asimin, asiminacin, and asiminecin: novel highly cytotoxic asimicin isomers from Asimina triloba” (J Med Chem, 1994).
Converted amounts (≈) assume the structure as drawn.

Key:
[1] = Tested for cytotoxicity by using brine shrimp lethality test; type: organism-based; settings: artemia, in vivo
A549 = test: Tested in vitro for cytotoxicity against A-549 lung cancer cells; type: functional; settings: Homo sapiens, read-out: ED50 (the source's name)
Method in brief: (§1)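 Seven-day in vitro cytotoxicity assay in human tumour cell lines (A-549 lung carcinoma, MCF-7 breast carcinoma, HT-29 colon carcinoma), run by standard protocols; adriamycin tested alongside.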

MCF7 = test: Tested in vitro for cytotoxicity against MCF-7 breast cancer cells; type: functional; settings: Homo sapiens, read-out: ED50 (the source's name); method in brief: as §1
HT-29 = test: Tested in vitro for cytotoxicity against H-29 colon cancer cells; type: functional; settings: Homo sapiens, read-out: ED50 (the source's name); method in brief: as §1

SMILES | LC50 [1] | EC50 (A549) | EC50 (MCF7) | EC50 (HT-29)
CCCCCCCCCC[C@@H](C(C)=O)[C@H]1CC[C@H]([C@H]2CC[C@H]([C@@H](CCCC[C@H](CCCC[C@@H](C)CCC3=C[C@H](C)OC3=O)C(C)=O)C(C)=O)O2)O1 | 0.0057 µg/mL (≈ 0.00797 µM) |  |  | 
CCCCCCCCCC[C@@H](O)[C@H]1CC[C@H]([C@H]2CC[C@H]([C@H](O)CCCCCCCCC[C@@H](C)CCC3=C[C@H](C)OC3=O)O2)O1 | 4600 µg/mL (≈ 7410 µM) |  |  | 
CCCCCCCCCC[C@@H](O)[C@H]1CC[C@H]([C@H]2CC[C@H]([C@H](O)CCCCCCCCCC[C@H](O)CC3=C[C@H](C)OC3=O)O2)O1 | 0.0256 µg/mL (≈ 0.0411 µM) | 0.00843 µg/mL (≈ 0.0135 µM) | 0.852 µg/mL (≈ 1.37 µM) | 
COc1cccc2c1C(=O)c1c(O)c3c(c(O)c1C2=O)C[C@@](O)(C(=O)CO)C[C@@H]3O[C@H]1C[C@H](N)[C@H](O)[C@H](C)O1 [DOXORUBICIN] | 0.257 µg/mL (≈ 0.473 µM) | 0.000104 µg/mL (≈ 0.000191 µM) | 0.0176 µg/mL (≈ 0.0324 µM) | 0.000153 µg/mL (≈ 0.000281 µM)
CCCCCC[C@H](O)CCC[C@@H](O)[C@H]1CC[C@H]([C@H]2CC[C@H]([C@H](O)CCCCCCCCC[C@@H](C)CCC3=C[C@H](C)OC3=O)O2)O1 | 0.0049 µg/mL (≈ 0.00769 µM) |  |  | 
